What was measured:
[1] = tested on: NIH3T3; assay: Cytoprotective activity against UV-induced apoptosis in mouse NIH/3T3 cells assessed as late apoptotic cells at 20 uM preincubated for 20 hrs followed by UV irradiation for 5 mins and measured after 24 hrs by flow cytometric analysis (reference value: 6.4%); assay type: functional
[2] = molecular target: T1, Sphingomyelin phosphodiesterase (Mus musculus) (UniProt Q04519); assay: Inhibition of acid sphingomyelinase in mouse NIH/3T3 cells assessed as ceramide levels at 5 uM after 20 hrs by LC-MS/MS analysis relative to control; assay type: cell-based
T1 sequence (whole entry): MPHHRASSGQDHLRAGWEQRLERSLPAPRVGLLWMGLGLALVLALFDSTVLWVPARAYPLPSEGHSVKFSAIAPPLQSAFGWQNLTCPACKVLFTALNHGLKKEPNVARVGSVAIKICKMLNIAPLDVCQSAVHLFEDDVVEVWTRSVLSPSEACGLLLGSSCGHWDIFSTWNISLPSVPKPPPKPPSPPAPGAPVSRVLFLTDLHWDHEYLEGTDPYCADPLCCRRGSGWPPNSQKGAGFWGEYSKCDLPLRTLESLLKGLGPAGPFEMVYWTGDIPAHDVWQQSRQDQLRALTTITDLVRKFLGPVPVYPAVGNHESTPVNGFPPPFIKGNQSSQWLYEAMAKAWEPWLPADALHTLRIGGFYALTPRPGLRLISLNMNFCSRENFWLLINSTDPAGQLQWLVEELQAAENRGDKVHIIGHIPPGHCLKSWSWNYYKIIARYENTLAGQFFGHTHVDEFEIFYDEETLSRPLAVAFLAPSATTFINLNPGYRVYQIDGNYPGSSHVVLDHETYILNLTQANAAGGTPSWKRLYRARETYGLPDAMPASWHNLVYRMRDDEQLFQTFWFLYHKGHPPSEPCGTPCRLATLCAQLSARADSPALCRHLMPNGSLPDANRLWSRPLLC
In short: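 NIH3T3 cells in DMEM with 10% FBS, 37 °C, 5% CO₂; at 90% confluence given fresh medium plus inhibitor (5, 10, 20 µM) for 20 h; total ceramides and sphingomyelin quantified by LC-MS-MS versus untreated control; mean ± SD of three independent experiments, Student's t-test.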

CCCCCCCCCCOc1cc(C(=O)NO)ccc1OC
Activity [1]: 8.4% | inhibition [2]: 26.1%

— ChEMBL document CHEMBL4152204, “Discovery of N-hydroxy-3-alkoxybenzamides as direct acid sphingomyelinase inhibitors using a ligand-based pharmacophore model” (Eur J Med Chem, 2018)
